Calls of active or inactive are those of the source. The rule behind the calls is not given here.
Columns and labels:
[1] = molecular target: T1, Corticotropin-releasing factor receptor 1 (Homo sapiens, UniProt P34998); assay: Antagonist activity at human CRF1 receptor expressed in CHO-K1 cells assessed as CRF-stimulated cAMP accumulation by enzyme immunoassay; format: functional, cell-based; details: read-out: EC50 (the source's name)
T1 sequence (P34998 whole entry): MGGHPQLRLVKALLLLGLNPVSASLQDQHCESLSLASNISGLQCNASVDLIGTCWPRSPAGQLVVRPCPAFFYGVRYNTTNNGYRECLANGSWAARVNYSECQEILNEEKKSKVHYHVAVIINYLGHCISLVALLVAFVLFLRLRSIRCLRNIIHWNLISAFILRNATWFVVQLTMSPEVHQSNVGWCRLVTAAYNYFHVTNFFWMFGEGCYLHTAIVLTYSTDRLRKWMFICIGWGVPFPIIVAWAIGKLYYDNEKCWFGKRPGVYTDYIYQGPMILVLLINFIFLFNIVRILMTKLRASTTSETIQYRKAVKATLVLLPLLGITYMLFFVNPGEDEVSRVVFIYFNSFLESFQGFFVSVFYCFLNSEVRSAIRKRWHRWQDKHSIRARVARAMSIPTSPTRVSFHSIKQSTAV
Summary of the method: (§1)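 CHO-K1 cells expressing CRF1 were seeded at 1 × 10^4 cells/well and incubated overnight, then washed twice with F-12. They were preincubated 10 min at 37 °C in F-12 containing 1 mmol/l IBMX. Test compound (1–10000 nmol/l) and 10 nmol/l CRF (final concentration not stated) were added, followed by 15 min at 37 °C. Cells were chilled and cAMP measured by enzyme immunoassay after blank subtraction. IC50 was taken from concentration–response curves.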

[2] = molecular target: T1, Corticotropin-releasing factor receptor 1; assay: Displacement of [125I]CRF from human CRF1 receptor expressed in CHO-K1 cells after 2 hrs by gamma counter; format: cell-based
Summary of the method: (§2)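 Crude membranes came from CRF1-expressing CHO-K1 cells, homogenized in 50 mmol/l Tris–HCl with 10 mmol/l MgCl2, 2 mmol/l EDTA and aprotinin, then spun at 10,000 g. Membranes were incubated 2 h at room temperature with 0.5 nmol/l 125I human/rat CRF (added solution) and test compound (1–10000 nmol/l). Bound ligand was separated by centrifugation and washed with PBS/0.01% Triton X-100, then counted by γ-counter. Nonspecific binding was defined with 1 µmol/l unlabeled CRF. IC50 was taken from concentration–response curves.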

[3] = molecular target: T2, Corticotropin-releasing factor receptor 1 (Rattus norvegicus, UniProt P35353); assay: Antagonist activity at rat CRF1 receptor expressed in CHO-K1 cells assessed as CRF-stimulated cAMP accumulation by enzyme immunoassay; format: functional, cell-based; summary of the method: as §1
T2 sequence (P35353 whole entry): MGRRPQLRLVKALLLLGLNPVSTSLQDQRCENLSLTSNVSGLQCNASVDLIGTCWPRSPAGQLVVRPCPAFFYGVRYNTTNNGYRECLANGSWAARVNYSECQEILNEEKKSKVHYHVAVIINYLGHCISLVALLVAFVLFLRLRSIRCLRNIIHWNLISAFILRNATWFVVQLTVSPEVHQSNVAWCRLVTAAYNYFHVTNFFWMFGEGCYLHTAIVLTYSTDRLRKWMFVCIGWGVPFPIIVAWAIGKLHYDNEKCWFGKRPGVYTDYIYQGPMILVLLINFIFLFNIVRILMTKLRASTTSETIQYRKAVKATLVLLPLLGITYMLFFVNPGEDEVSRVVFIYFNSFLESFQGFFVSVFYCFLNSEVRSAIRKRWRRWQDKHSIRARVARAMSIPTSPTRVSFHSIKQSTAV

[4] = Half life in rat at 1 mg/kg, po; format: ADME, organism-based; parameters: dose 1 mg/kg, route oral; details: in vivo
Summary of the method: (§3)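 Fasted male rats received a single 1 mg/kg dose, either iv in saline with 30% HP-β-CD or po in saline with 0.5% MC (n = 4 each). Jugular blood was taken by heparinized syringe (iv: 2 min–72 h; po: 1–72 h) and spun to plasma stored at −70 °C. AUC, Cmax, Tmax, T1/2, Vss and CL were derived from plasma concentration–time courses. F = dose-normalized AUCpo/AUCiv × 100.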

[5] = Cmax in rat at 1 mg/kg, po; details: in vivo
[6] = Total clearance in rat at 1 mg/kg, iv; format: ADME, organism-based; parameters: dose 1 mg/kg, route intravenous; details: in vivo; summary of the method: as §3
[7] = Volume of distribution at steady state in rat at 1 mg/kg, iv; format: ADME, organism-based; parameters: dose 1 mg/kg, route intravenous; details: in vivo, read-out: Vdss; summary of the method: as §3
[8] = Oral bioavailability in rat at 1 mg/kg; format: ADME, organism-based; details: in vivo; summary of the method: as §3
Rattus norvegicus [9] = assay: Anxiolytic activity against swin-stress-induced anxiety-like behavior in po dosed Sprague-Dawley rat assessed as increase in time spent in open arms after 1 hr by plus-maze test; format: functional, organism-based
Summary of the method: (§4)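 Male Sprague-Dawley rats (230–280 g) received oral vehicle (0.5% MC) or compound 1 h before testing. They were forced to swim 120 s in 22 ± 2 °C water (25 cm deep) and dried. Each rat was placed at the maze centre facing a closed arm and video-tracked for 5 min. Time in and entries into open arms were scored. Non-stressed controls were included. Data are mean ± S.E., with n=16 per group. Dunnett test versus vehicle.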

[10] = Tmax in rat at 1 mg/kg, po; format: ADME, organism-based; parameters: dose 1 mg/kg, route oral; details: in vivo; summary of the method: as §3
Rattus norvegicus [11] = assay: Anxiolytic activity against swin-stress-induced anxiety-like behavior in Sprague-Dawley rat assessed as increase in time spent in open arms at 10 mg/kg, po after 1 hr by plus-maze test; format: functional, organism-based; parameters: dose 10 mg/kg; summary of the method: as §4
[12] = AUC (infinity) in rat at 1 mg/kg, iv; format: ADME, organism-based; parameters: time infinity, dose 1 mg/kg, route intravenous; details: plasma
Summary of the method: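 Fasted male rats given a single 1 mg/kg intravenous dose in saline with 30% HP-β-CD (w/v). Heparinized jugular-vein blood was drawn pre-dose and at 2, 5, 15 and 30 min and 1, 2, 3, 4, 8, 24, 48 and 72 h. Plasma was separated by centrifugation and stored at -70 °C. AUC was derived from the plasma concentration–time course.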

[13] = AUC (infinity) in rat at 1 mg/kg, po; format: ADME, organism-based; parameters: time infinity, dose 1 mg/kg, route oral; details: plasma
Summary of the method: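 Fasted male rats dosed orally once at 1 mg/kg in saline with 0.5% MC (w/v). Heparinized jugular-vein blood was taken at 1, 2, 4, 6, 8, 24, 48 and 72 h. Plasma was obtained by centrifugation and kept at -70 °C. AUC came from the plasma concentration–time profile.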

[14] = molecular target: T2, Corticotropin-releasing factor receptor 1; assay: Displacement of [125I]CRF from rat CRF1 receptor expressed in CHO-K1 cells after 2 hrs by gamma counter; format: cell-based; details: in the assay text read “in brain membranes” for “expressed in CHO-K1 cells”; summary of the method: as §2
[15] = Half life in rat at 1 mg/kg, iv; format: ADME, organism-based; parameters: dose 1 mg/kg, route intravenous; details: in vivo; summary of the method: as §3
Rattus norvegicus [16] = assay: Anxiolytic activity against swin-stress-induced anxiety-like behavior in Sprague-Dawley rat assessed as increase in time spent in open arms at 3 mg/kg, po after 1 hr by plus-maze test; format: functional, organism-based; parameters: dose 3 mg/kg; summary of the method: as §4

Compound | IC50 [1] | IC50 [2] | other results
CCC(CC)c1cc(C)n2nc(-c3ccc(OC)cc3Cl)n(C3CC3)c(=O)c12 | 1 nM | 5.9 nM | 
CCC(CC)c1cc(C)n2nc(-c3cnc(N(C)C)cc3C)c(C)cc12 | 11.5 nM | 7.4 nM | 
CCC(CC)c1cc(C)n2nc(-c3cc(C)c(C)cc3C)c(C)cc12 | 3.3 nM | 16.6 nM | 
Cc1nc(N(C)C)ccc1-c1nn2c(C)cc(C(C)C)c2c(=O)n1C |  | 131 nM | 
CCC(CC)c1cc(C)n2nc(-c3ccc(C)cc3C)c(C)cc12 | 1.8 nM | 11.6 nM | 
CCC(C)c1cc(C)n2nc(-c3ccc(OC)cc3Cl)n(C)c(=O)c12 (centres undefined) | 1.1 nM | 4.9 nM | 
CCC(CC)c1cc(C)n2nc(-c3ccc(OC)cc3C)n(CC)c(=O)c12 | 1.2 nM | 9.7 nM | 
CCC(CC)c1cc(C)n2nc(-c3ccc(OC)cc3C)n(C)c(=O)c12 | 1.7 nM | 2.6 nM | 
CCC(C)c1cc(C)n2nc(-c3c(C)cc(OC)cc3C)n(C)c(=O)c12 (centres undefined) | 3.5 nM | 4.2 nM | 
CCC(CC)c1cc(C)n2nc(-c3ccc(OC)cc3C)n(CC3CC3)c(=O)c12 | 5 nM | 3.3 nM | 
CCC(CC)c1cc(C)n2nc(-c3ccc(OC)cc3Cl)[nH]c(=O)c12 | 4 nM | 14.3 nM | 
CCC(CC)c1cc(C)n2nc(-c3ccc(OC)cc3C)n(C(C)C)c(=O)c12 | 5.1 nM | 19.2 nM | 
CCC(CC)c1cc(C)n2nc(-c3cnc(OC(F)F)cc3C)n(C)c(=O)c12 | 3.2 nM |  | EC50 [3]: 2.6 nM; half-life [4]: 2.4 h; Cmax [5]: 21.5 ng/mL; clearance [6]: 34.7 mL/min/kg; Vd [7]: 2.95 L/kg; bioavailability [8]: 13.5%; Activity (Rattus norvegicus [9]): Dose-dependent effect; Tmax [10]: 1 h; Activity (Rattus norvegicus [11]): Active; AUC(0-inf) [12]: 518 ng·h/mL; AUC(0-inf) [13]: 70.2 ng·h/mL; IC50 [14]: 8.4 nM; half-life [15]: 4.3 h
CCC(CC)c1cc(C)n2nc(-c3ccc(OC)nc3C)n(C)c(=O)c12 | 1.1 nM | 3.8 nM | 
CCC(CC)c1cc(C)n2nc(-c3ccc(OC)cc3Cl)n(C)c(=O)c12 | 1.2 nM | 3.8 nM | 
CCC(C)c1cc(C)n2nc(-c3ccc(N(C)C)nc3C)n(C)c(=O)c12 (centres undefined) | 36.5 nM | 81.2 nM | 
CCC(CC)c1cc(C)n2nc(-c3ccc(OC)cc3C)n(C3CC3)c(=O)c12 | 3.7 nM | 5.7 nM | 
COc1ccc(-c2nn3c(C)cc(C(C)C)c3c(=O)n2C)c(Cl)c1 | 7.4 nM | 8.7 nM | 

Compound | IC50 [1] | IC50 [2] | other results
CCC(CC)c1cc(C)n2nc(-c3ccc(OC(F)F)nc3C)n(C)c(=O)c12 | 0.3 nM | 4.5 nM | 
CCC(C)c1cc(C)n2nc(-c3ccc(OC)cc3C)n(C)c(=O)c12 (centres undefined) | 2.4 nM | 5 nM | 
CCC(CC)c1cc(C)n2nc(-c3ccc(OC)cc3C)c(C)cc12 | 4.9 nM |  | Activity (Rattus norvegicus [16]): Active
CCC(CC)c1cc(C)n2nc(-c3cnc(OC)cc3C)n(C)c(=O)c12 | 17.2 nM | 8.6 nM | 
CCC(CC)c1cc(C)n2nc(-c3ccc(OC)cc3C)[nH]c(=O)c12 | 688 nM | 149 nM | 
CCc1cc(OC)c(OC)cc1-c1nn2c(C)cc(C(CC)CC)c2cc1C | 1.9 nM | 8.9 nM | 
CCOc1ccc(-c2nn3c(C)cc(C(CC)CC)c3cc2C)c(CC)c1 | 6.9 nM | 13.4 nM | 
CCC(CC)c1cc(C)n2nc(-c3c(C)cc(OC)cc3C)n(C)c(=O)c12 | 0.6 nM | 2 nM | 
CCC(CC)c1cc(C)n2nc(-c3ccc(OC)cc3Cl)n(CC)c(=O)c12 | 0.7 nM | 4.6 nM | 
CCC(CC)c1cc(C)n2nc(-c3ccc(OC)cc3Cl)n(CCO)c(=O)c12 | 3.5 nM | 4.4 nM | 
CCC(CC)c1nc(C)c2nc(-c3ccc(OC)cc3C)c(C)cn12 |  | 311 nM | 
CCC(CC)c1cc(C)n2nc(-c3cc4c(cc3C)OCO4)c(C)cc12 | 2.5 nM | 18.3 nM | 
CCC(CC)c1cc(C)n2nc(-c3ccc(N(C)C)nc3C)n(C)c(=O)c12 | 5.5 nM | 7.8 nM | 
CCC(CC)c1cc(C)n2nc(-c3ccc(OC)cc3C)n(CC(C)C)c(=O)c12 | 47.2 nM | 111 nM | 
CCC(CC)c1cc(C)n2nc(-c3ccc(OC)cc3C)n(CCO)c(=O)c12 | 4.2 nM |  | 
CCC(CC)c1nc(C)n2nc(-c3ccc(OC)cc3C)c(C)cc12 | 566 nM | 122 nM | 
COc1cc(C)c(-c2nn3c(C)cc(C(C)C)c3c(=O)n2C)c(C)c1 | 4.5 nM | 13.1 nM | 

Source: ChEMBL document CHEMBL1938359, “Pyrrolo[1,2-b]pyridazines, pyrrolo[2,1-f]triazin-4(3H)-ones, and related compounds as novel corticotropin-releasing factor 1 (CRF₁) receptor antagonists” (Bioorg Med Chem, 2012)
